Experimental data taken from ChEMBL document CHEMBL4145448, “Broad activity of diphenyleneiodonium analogues against Mycobacterium tuberculosis, malaria parasites and bacterial pathogens” (Eur J Med Chem, 2018).

Tests used:
[1] = system: Klebsiella pneumoniae; experiment: Antibacterial activity against Klebsiella pneumoniae isolate M320445 after 18 hrs by broth microdilution method; assay type: functional; details: isolate M320445, 18 h
Summary of the method: (§1)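 Broth microdilution per CLSI in cation-adjusted Mueller-Hinton broth. 100 µL inoculum (~10^6 cfu/mL in CaMHB) mixed with 100 µL CaMHB containing compound, 0 to 128 µM. Incubated 18 h at 37 °C. MIC taken as the lowest concentration with no visible growth. Polymyxin B served as positive control. Isolates were stored at -80 °C in tryptone soy broth with 20% glycerol.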

[2] = Selectivity index, ratio of CC50 for human HepG2 cells in presence of 1% FBS to MIC for Pseudomonas aeruginosa isolate 912; assay type: toxicity; details: read-out: Selectivity Index
Summary of the method: (§2)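 Selectivity index is CC50 (1% FBS) divided by MIC. […] They then got compound at 300 to 0.14 µM (3-fold steps) for 24 h at 37 °C, 5% CO2. Resazurin (10 µM, 2 h) was read at ex/em 560/590 in duplicate wells. For MIC, CLSI broth microdilution was run in CaMHB with ~10^6 cfu/mL inoculum and 0–128 µM compound.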

[3] = Selectivity index, ratio of CC50 for human HepG2 cells in presence of 1% FBS to MIC for Pseudomonas aeruginosa isolate 19147nm; assay type: toxicity; details: read-out: Selectivity Index; summary of the method: as §2
[4] = Selectivity index, ratio of CC50 for human HepG2 cells in presence of 1% FBS to MIC for Klebsiella pneumoniae isolate 224-11-C; assay type: toxicity; details: read-out: Selectivity Index
[5] = system: Klebsiella pneumoniae; experiment: Antibacterial activity against Klebsiella pneumoniae isolate 248-33-D after 18 hrs by broth microdilution method; assay type: functional; summary of the method: as §1
[6] = Selectivity index, ratio of CC50 for human HepG2 cells in presence of 1% FBS to MIC for Klebsiella pneumoniae isolate 1; assay type: toxicity; details: read-out: Selectivity Index
[7] = system: Pseudomonas aeruginosa; experiment: Antibacterial activity against Pseudomonas aeruginosa isolate M146201 after 18 hrs by broth microdilution method; assay type: functional; details: isolate M146201, 18 h; summary of the method: as §1
[8] = system: Staphylococcus aureus; experiment: Antibacterial activity against methicillin-resistant Staphylococcus aureus ATCC 43300 after 18 hrs by broth microdilution method; assay type: functional; details: ATCC 43300, 18 h; summary of the method: as §1
[9] = system: Klebsiella pneumoniae; experiment: Antibacterial activity against Klebsiella pneumoniae isolate 224-11-C after 18 hrs by broth microdilution method; assay type: functional; summary of the method: as §1
[10] = Selectivity index, ratio of CC50 for human HepG2 cells in presence of 1% FBS to MIC for Klebsiella pneumoniae isolate 248-33-D; assay type: toxicity; details: read-out: Selectivity Index
[11] = system: Acinetobacter baumannii; experiment: Antibacterial activity against Acinetobacter baumannii isolate 07AC-336 after 18 hrs by broth microdilution method; assay type: functional; details: isolate 07AC-336, 18 h; summary of the method: as §1
[12] = Selectivity index, ratio of CC50 for human HepG2 cells in presence of 1% FBS to MIC for vancomycin-resistant Enterococcus faecium ATCC 700221; assay type: toxicity; details: read-out: Selectivity Index; summary of the method: as §2
[13] = Selectivity index, ratio of CC50 for human HepG2 cells in presence of 1% FBS to MIC for Acinetobacter baumannii ATCC 17978 col10; assay type: toxicity; details: read-out: Selectivity Index
[14] = Selectivity index, ratio of CC50 for human HepG2 cells in presence of 1% FBS to MIC for Pseudomonas aeruginosa QLD PSA 1; assay type: toxicity; details: read-out: Selectivity Index; summary of the method: as §2
[15] = Selectivity index, ratio of CC50 for human HepG2 cells in presence of 1% FBS to MIC for Acinetobacter baumannii ATCC 19606; assay type: toxicity; details: read-out: Selectivity Index
[16] = Selectivity index, ratio of CC50 for human HepG2 cells in presence of 1% FBS to MIC for Escherichia coli N4149; assay type: toxicity; details: read-out: Selectivity Index
[17] = system: Mycobacterium tuberculosis; experiment: Antimycobacterial activity against Mycobacterium tuberculosis H37Rv ATCC 25618 after 7 days by resazurin dye based assay; assay type: functional; details: H37Rv ATCC 25618, 168 h
Summary of the method: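 H37Rv grown at 37 °C in 7H9 with 10% ADC, 0.5% glycerol and 0.02% tyloxapol. Compounds serially diluted in water, 0 to 10 µM, in triplicate. Culture adjusted to OD600 0.001 and incubated 7 days at 37 °C. Resazurin (0.05% w/v) added for 4-24 h and fluorescence read at 590 nm. MIC is the lowest concentration giving complete growth inhibition versus untreated. Rifampicin served as control.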

[18] = system: Pseudomonas aeruginosa; experiment: Antibacterial activity against Pseudomonas aeruginosa isolate 912 after 18 hrs by broth microdilution method; assay type: functional; details: isolate 912, 18 h; summary of the method: as §1
[19] = Selectivity index, ratio of CC50 for human HepG2 cells in presence of 1% FBS to MIC for vancomycin-intermediate Staphylococcus aureus ATCC 700698; assay type: toxicity; details: read-out: Selectivity Index; summary of the method: as §2
[20] = Selectivity index, ratio of CC50 for human HepG2 cells in presence of 1% FBS to MIC for Escherichia coli N2381; assay type: toxicity; details: read-out: Selectivity Index
[21] = Selectivity index, ratio of CC50 for human HepG2 cells in presence of 1% FBS to MIC for vancomycin-resistant Staphylococcus aureus ATCC 700699; assay type: toxicity; details: read-out: Selectivity Index; summary of the method: as §2
[22] = system: Staphylococcus aureus; experiment: Antibacterial activity against vancomycin-resistant Staphylococcus aureus ATCC 700699 after 18 hrs by broth microdilution method; assay type: functional; details: ATCC 700699, 18 h; summary of the method: as §1
[23] = system: Acinetobacter baumannii; experiment: Antibacterial activity against Acinetobacter baumannii ATCC 19606 col10 after 18 hrs by broth microdilution method; assay type: functional; details: ATCC 19606 = CIP 70.34 = JCM 6841 col10, 18 h; summary of the method: as §1
[24] = Selectivity index, ratio of CC50 for human HepG2 cells in presence of 1% FBS to MIC for Acinetobacter baumannii ATCC 19606 col10; assay type: toxicity; details: read-out: Selectivity Index
[25] = Selectivity index, ratio of CC50 for human HepG2 cells in presence of 1% FBS to MIC for Mycobacterium tuberculosis H37Rv ATCC 25618; assay type: toxicity; details: read-out: Selectivity Index
[26] = Cytotoxicity against human HepG2 cells after 24 hrs in presence of 1% FBS by resazurin dye based assay; assay type: cell-based
Summary of the method: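 HepG2 cells seeded at 4000/well in DMEM with 1% FBS and allowed to attach for 24 h at 37 °C, 5% CO2. Compounds added from 300 to 0.14 µM in 3-fold steps and incubated 24 h. 10 µM resazurin added for 2 h, fluorescence read at ex/em 560/590. Percent viability computed relative to untreated and negative controls, duplicate wells.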

[27] = system: Acinetobacter baumannii; experiment: Antibacterial activity against Acinetobacter baumannii ATCC 19606 after 18 hrs by broth microdilution method; assay type: functional; details: ATCC 19606 = CIP 70.34 = JCM 6841, 18 h; summary of the method: as §1
[28] = Selectivity index, ratio of CC50 for human HepG2 cells in presence of 1% FBS to MIC for methicillin-resistant Staphylococcus aureus ATCC 43300; assay type: toxicity; details: read-out: Selectivity Index; summary of the method: as §2
[29] = system: Staphylococcus aureus; experiment: Antibacterial activity against vancomycin-intermediate Staphylococcus aureus ATCC 700698 after 18 hrs by broth microdilution method; assay type: functional; details: ATCC 700698, 18 h; summary of the method: as §1
[30] = system: Klebsiella pneumoniae; experiment: Antibacterial activity against Klebsiella pneumoniae isolate 1 after 18 hrs by broth microdilution method; assay type: functional; details: isolate 1, 18 h; summary of the method: as §1
[31] = system: Acinetobacter baumannii; experiment: Antibacterial activity against Acinetobacter baumannii ATCC 17978 col10 after 18 hrs by broth microdilution method; assay type: functional; details: ATCC 17978 col10, 18 h; summary of the method: as §1
[32] = Selectivity index, ratio of CC50 for human HepG2 cells in presence of 1% FBS to MIC for Acinetobacter baumannii ATCC 17978; assay type: toxicity; details: read-out: Selectivity Index

SMILES	MIC [1]	selectivity ratio [2]	selectivity ratio [3]	selectivity ratio [4]	MIC [5]	selectivity ratio [6]	MIC [7]	MIC [8]	MIC [9]	selectivity ratio [10]	MIC [11]	selectivity ratio [12]	selectivity ratio [13]	selectivity ratio [14]	selectivity ratio [15]	selectivity ratio [16]	MIC [17]	MIC [18]	selectivity ratio [19]	selectivity ratio [20]	further results
Fc1ccc2c(c1)-c1ccccc1[I+]2	18 µM	5.3	11	0.33	18 µM	0.33	4.5 µM	4.5 µM	36 µM	0.67	9.1 µM	2.7	2	0.67	2.7	0.33	0.29 µM	2.2 µM	0.67	0.67	selectivity ratio [21]: 1.3; MIC [22]: 9.1 µM; MIC [23]: 2.2 µM; selectivity ratio [24]: 5.3; selectivity ratio [25]: 41; CC50 at 24 h [26]: 11.9 µM; MIC [27]: 4.5 µM; selectivity ratio [28]: 2.7; MIC [29]: 18 µM; MIC [30]: 36 µM; MIC [31]: 0.56 µM; selectivity ratio [32]: 5.3
N#Cc1ccc2c(c1)-c1ccccc1[I+]2	71 µM	2.5	5.1	> 0.32	71 µM	> 0.32	8.8 µM	1.1 µM	> 71 µM	0.32	71 µM	20	10	0.13	0.13	> 0.32	0.29 µM	8.8 µM	2.5	0.32	selectivity ratio [21]: 2.5; MIC [22]: 8.8 µM; MIC [23]: 2.2 µM; selectivity ratio [24]: 10; selectivity ratio [25]: 78; CC50 at 24 h [26]: 22.3 µM; MIC [27]: 18 µM; selectivity ratio [28]: 20; MIC [29]: 8.8 µM; MIC [30]: > 71 µM; MIC [31]: 2.2 µM; selectivity ratio [32]: 5.1
COc1ccc2c(c1)-c1ccccc1[I+]2	70 µM	2.3	1.2	> 0.29	> 70 µM	> 0.29	70 µM	18 µM	> 70 µM	> 0.29	70 µM	4.6	4.6	0.29	0.58	> 0.29	1.1 µM	8.7 µM	0.58	> 0.29	selectivity ratio [21]: 0.58; MIC [22]: 35 µM; MIC [23]: 8.7 µM; selectivity ratio [24]: 2.3; selectivity ratio [25]: 19; CC50 at 24 h [26]: 20.2 µM; MIC [27]: 35 µM; selectivity ratio [28]: 1.5; MIC [29]: 35 µM; MIC [30]: > 70 µM; MIC [31]: 4.4 µM; selectivity ratio [32]: 1.2
